Measurements taken from paper PMC3654864 (Journal of medicinal chemistry, 2012).
Like-named read-outs stand apart in the source and are kept apart here. Values belong to the compound of their own block, whether it stands above or below them.

Columns and labels:
[1] = pH-responsive hydrolysis to emetine in phosphate buffer, quantified by HPLC; assay type: physicochemical; conditions: for activation to emetine at pH 5.5: pH 5.5, over a 48 h period; for percent emetine released (hydrolysis to emetine) at pH 6.5: phosphate buffer pH 6.5, 37 °C
Procedure, shortened: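 Pure test compound was incubated at 37 °C in aqueous phosphate buffer at pH 5.5, 6.5 or 7.4 for 24–48 h; stability at pH 7.4 was followed up to 5 days. Samples were analysed by HPLC to quantify released emetine. Percent conversion is the percent emetine in the sample mixture.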

[2] = test system: LNCaP prostate cancer cell lines; assay: MTT cytotoxicity assay in LNCaP cells; assay type: cell-based, human; conditions: 7 day, relative to compound 13
[3] = test system: PC3 prostate cancer cell lines; assay: MTT cytotoxicity assay in PC3 cells; assay type: cell-based, human
healthy mice = assay: In-vivo toxicity study in healthy mice; conditions: for toxicity on three-week follow-up: after 100 mg/kg iv daily for five days, studied for three weeks; for appearance of mice / percent weight loss relative to control mice: 33 mg/kg; for appearance of mice: 48 hours; for percent weight loss relative to control mice: within 48 hours of daily dosing; for percent weight change within 48 hours versus control group: 100 mg/kg; for signs of toxicity: 100 mg/kg body weight daily for five days
[4] = test system: PC3 and LNCaP prostate cancer cell lines; assay: In-vitro cytotoxicity in PC3 and LNCaP, summary statements for both lines; assay type: cell-based, human
Procedure, shortened: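 MTT colorimetric assay on human prostate cancer cells (androgen receptor-positive LNCaP, androgen receptor-negative PC3). Cells were exposed to six concentrations of test compound for 7 days, with viable cells read spectrophotometrically on days 3, 5 and 7. IC50 was taken from the day-7 read. Emetine was run in the same assay.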

[5] = PC3, Figures 4a-f, time at which optimum IC50 is reached or pattern

- activation to emetine at pH 5.5 [1]: activated to emetine
Compound: CC[C@H]1CN2CCc3cc(OC)c(OC)cc3[C@@H]2C[C@@H]1C[C@@H]1c2cc(OC)c(OC)cc2CCN1C(=O)/C=C\C(=O)[O-].[Na+] [Compound 25]

Compound: CC[C@H]1CN2CCc3cc(OC)c(OC)cc3[C@@H]2C[C@@H]1C[C@@H]1c2cc(OC)c(OC)cc2CCN1C(=S)SCc1ccccc1 [Compound 14]
- fold increase of IC50 relative to 13 [2]: about 24 fold
- fold increase of IC50 relative to 13 ([3]; PC3, 7 day, relative to compound 13): ~18 fold
- progress of cytotoxicity (IC50) over day 3, 5 and 7 [3, 5]: progressive decrease in IC50 values

Compound: CC[C@H]1CN2CCc3cc(OC)c(OC)cc3[C@@H]2C[C@@H]1C[C@@H]1c2cc(OC)c(OC)cc2CCN1C(=O)NCc1ccc(Cl)cc1 [Compound 9]
- progress of cytotoxicity (IC50) over day 3, 5 and 7 [3, 5]: reach an optimum by day 3

Compound: CC[C@H]1CN2CCc3cc(OC)c(OC)cc3[C@@H]2C[C@@H]1C[C@@H]1c2cc(OC)c(OC)cc2CCN1C(=S)[S-].[Na+] [Compound 13]
- toxicity on three-week follow-up (healthy mice): no noticeable effect of toxicity
- appearance of mice (healthy mice; iv): appeared healthy with no noticeable signs of toxicity
- percent weight loss relative to control mice (healthy mice; iv): no significant difference
- percent weight change within 48 hours versus control group (healthy mice; iv): very similar to that obtained for the control group
- signs of toxicity (healthy mice; iv): no sign of toxicity
- activation to emetine at pH 5.5 [1]: activated to emetine
- percent hydrolysis to emetine at pH 5.5 ([1]; phosphate buffer pH 5.5, 37 °C, within 48 hours): about 94.5%
- percent emetine released (hydrolysis to emetine) at pH 6.5 ([1]; within 48 hours): 13.2%
- 7th day IC50 fold higher than emetine ([4]; LNCaP and PC3, 7th day, relative to emetine): about 3 fold
- progress of cytotoxicity (IC50) over day 3, 5 and 7 [3, 5]: an optimum IC50 value was obtained by day 5

Compound: CC[C@H]1CN2CCc3cc(OC)c(OC)cc3[C@@H]2C[C@@H]1C[C@@H]1c2cc(OC)c(OC)cc2CCN1S(=O)(=O)c1ccc(OC)cc1 [Compound 12]
- progress of cytotoxicity (IC50) over day 3, 5 and 7 [3]: an optimum IC50 value was obtained by day 5

Compound: CC[C@H]1CN2CCc3cc(OC)c(OC)cc3[C@@H]2C[C@@H]1C[C@@H]1c2cc(OC)c(OC)cc2CCN1C(=O)/C=C(/CC(=O)[O-])C(=O)[O-].[Na+].[Na+] [Compound 27]
- activation to emetine at pH 5.5 [1]: activated to emetine

Compound: CC[C@H]1CN2CCc3cc(OC)c(OC)cc3[C@@H]2C[C@@H]1C[C@@H]1c2cc(OC)c(OC)cc2CCN1C(=O)NCc1ccc(OC)cc1 [Compound 8]
- progress of cytotoxicity (IC50) over day 3, 5 and 7 [3]: progressive decrease in IC50 values

- activation to emetine at pH 5.5 [1]: activated to emetine
- percent emetine released (hydrolysis to emetine) at pH 6.5 ([1]; within 48 hours): about 50%
Compound: CC[C@H]1CN2CCc3cc(OC)c(OC)cc3[C@@H]2C[C@@H]1C[C@@H]1c2cc(OC)c(OC)cc2CCN1C(=O)/C=C\C(=O)O [Compound 21]

Compound: CC[C@H]1CN2CCc3cc(OC)c(OC)cc3[C@@H]2C[C@@H]1C[C@@H]1c2cc(OC)c(OC)cc2CCN1C(=O)NCc1ccccc1 [Compound 7]
- progress of cytotoxicity (IC50) over day 3, 5 and 7 [3]: reach an optimum by day 3

Compound: CC[C@H]1CN2CCc3cc(OC)c(OC)cc3[C@@H]2C[C@@H]1C[C@@H]1c2cc(OC)c(OC)cc2CCN1C(=O)OCc1ccccc1 [Compound 15]
- progress of cytotoxicity (IC50) over day 3, 5 and 7 [3, 5]: progressive decrease in IC50 values

Compound: CC[C@H]1CN2CCc3cc(OC)c(OC)cc3[C@@H]2C[C@@H]1C[C@H]1NCCc2cc(OC)c(OC)cc21.Cl.Cl [emetine, Emetine, reference compound]
- lethality (healthy mice; iv, 33 mg/kg body weight, within the period of study): did not kill the mice
- average weight loss over a 48 hour period (healthy mice; iv, 33 mg/kg daily dosing): about 3.6%
- appearance of mice (healthy mice; iv): appeared lethargic
- percent weight loss relative to control mice (healthy mice; iv): about 4
- lethality (healthy mice; iv, single dose 100 mg/kg body weight, within 48 hours): killed all three mice
- IC50 ([4]; Homo sapiens, LNCaP, read-out: IC50 range of emetine): 0.0237 to 0.0329 µM

Compound: CC[C@H]1CN2CCc3cc(OC)c(OC)cc3[C@@H]2C[C@@H]1C[C@@H]1c2cc(OC)c(OC)cc2CCN1C(=S)NCc1ccc(Cl)cc1 [Compound 6]
- progress of cytotoxicity (IC50) over day 3, 5 and 7 [3, 5]: reach an optimum by day 3

Compound: CC[C@H]1CN2CCc3cc(OC)c(OC)cc3[C@@H]2C[C@@H]1C[C@@H]1c2cc(OC)c(OC)cc2CCN1C(=O)CCC(=O)[O-].[Na+] [Compound 24]
- progress of cytotoxicity (IC50) over day 3, 5 and 7 [3]: an optimum IC50 value was obtained by day 5

Compound: CC[C@H]1CN2CCc3cc(OC)c(OC)cc3[C@@H]2C[C@@H]1C[C@@H]1c2cc(OC)c(OC)cc2CCN1C(=S)NCc1ccc(OC)cc1 [Compound 5]
- progress of cytotoxicity (IC50) over day 3, 5 and 7 [3, 5]: an optimum IC50 value was obtained by day 5

Compound: CC[C@H]1CN2CCc3cc(OC)c(OC)cc3[C@@H]2C[C@@H]1C[C@@H]1c2cc(OC)c(OC)cc2CCN1C(=O)/C=C(/C)C(=O)[O-].[Na+] [Compound 26]
- toxicity on three-week follow-up (healthy mice): no noticeable effect of toxicity
- percent weight change within 48 hours versus control group (healthy mice; iv): very similar to that obtained for the control group
- signs of toxicity (healthy mice; iv): no sign of toxicity
- activation to emetine at pH 5.5 [1]: activated to emetine
- percent emetine released (hydrolysis to emetine) at pH 6.5 ([1]; within 48 hours): about 50%
- progress of cytotoxicity (IC50) over day 3, 5 and 7 [3]: an optimum IC50 value was obtained by day 5

Compound: CC[C@H]1CN2CCc3cc(OC)c(OC)cc3[C@@H]2C[C@@H]1C[C@@H]1c2cc(OC)c(OC)cc2CCN1C(=O)/C=C(/C)C(=O)O [Compound 22]
- activation to emetine at pH 5.5 [1]: activated to emetine
- percent emetine released (hydrolysis to emetine) at pH 6.5 ([1]; within 48 hours): ~80%
